The text below walks through data of ChEMBL document CHEMBL4680077, “Differentiation of skeletal osteogenic progenitor cells to osteoblasts with 3,4-diarylbenzopyran based amide derivatives: Novel osteogenic agents” (Eur J Med Chem, 2016).

One data set concerns Calvarial osteoblast. Nature of the data set: Induction of osteoblast differentiation in mouse calvarial osteoblast assessed as increase in ALP activity using PNPP as substrate at 0.000001 to 1 uM incubated activity for 48 hrs by spectrophotometric analysis relative to control. As to conditions: dose lower 1e-06 µM, dose upper 1.0 µM. It counts as functional, cell-based.
The nature of data set [1]: Acute toxicity in Swiss albino mouse assessed as absolute heart weight at 50 mg/kg, po measured after 7 days (reference value: 0.12 g). The following applies: in vivo, 168 h, time 7 day. It counts as organism-based.
The nature of data set [2]: Acute toxicity in Swiss albino mouse assessed as malondialdehyde level at 50 mg/kg, po measured after 7 days (reference value: 0.14 +/- 0.01 nM/mg). It counts as organism-based. The following applies: in vivo, 168 h, time 7 day.
Data set [3] is described as follows: Acute toxicity in Swiss albino mouse assessed as absolute spleen weight at 5 mg/kg, po measured after 7 days (reference value: 0.17 +/- 0.03 g). The following applies: in vivo, 168 h, time 7 day. Type of data set: organism-based.
A short description of data set [4]: Acute toxicity in Swiss albino mouse assessed as WBC count per thousand/mm3 at 50 mg/kg, po measured after 7 days (reference value: 6.84 +/- 0.83 /mm3). It counts as organism-based. As to conditions: in vivo, 168 h, time 7 day.
Data set [5] in a line: Acute toxicity in Swiss albino mouse assessed as absolute uterus weight at 300 mg/kg, po measured after 7 days (reference value: 0.27+/- 0.07 g). As to conditions: in vivo, 168 h, time 7 day. It counts as organism-based.
Data set [6] in a line: Acute toxicity in Swiss albino mouse assessed as reduced GSH level at 50 mg/kg, po measured after 7 days (reference value: 18.20 +/- 1.56 ug/mg of protein). Type of data set: organism-based. The following applies: in vivo, 168 h, time 7 day.
Data set [7] can be described thus: Acute toxicity in Swiss albino mouse assessed as absolute brain weight at 5 mg/kg, po measured after 7 days (reference value: 0.37 +/- 0.02 g). Type of data set: organism-based. The following applies: in vivo, 168 h, time 7 day.
A short description of data set [8]: Acute toxicity in Swiss albino mouse assessed as haemoglobin level at 5 mg/kg, po measured after 7 days (reference value: 10.86 +/- 0.87 g/dL). The following applies: in vivo, 168 h, time 7 day. It counts as organism-based.
Data set [9] is described as follows: Cmax in Sprague-Dawley rat at 1 mg/kg, po measured upto 24 hrs by LC-MS/MS analysis. It counts as ADME, organism-based. More on the design: route oral, dose 1 mg/kg, time <=24. As to conditions: in vivo. The method, boiled down: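 Female Sprague-Dawley rats (n = 4), fasted overnight 12–14 h, dosed orally at 1 mg kg-1 as a 0.25% CMC suspension and fed 3 h post-dose. Retro-orbital blood was taken from 0.25 to 24 h. Plasma was hexane-extracted and assayed by LC-MS/MS. Cmax and Tmax were read from the data; other parameters came from non-compartmental analysis. Mean ± S.D.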

The nature of data set [10]: Acute toxicity in Swiss albino mouse assessed as monocyte count at 300 mg/kg, po measured after 7 days (reference value: 12.58 +/- 2.86 %). It counts as organism-based. The following applies: in vivo, 168 h, time 7 day.
Data set [11] in a line: Acute toxicity in Swiss albino mouse assessed as tissue protein level at 1000 mg/kg, po measured after 7 days (reference value: 0.029 +/- 0.004 mg/ml). It counts as organism-based. As to conditions: in vivo, 168 h, time 7 day.
Data set [12] can be described thus: Acute toxicity in Swiss albino mouse assessed as relative lung weight at 50 mg/kg, po measured after 7 days (reference value: 0.70 +/- 0.08 %). The following applies: in vivo, 168 h, time 7 day. It counts as organism-based.
Data set [13] in a line: Acute toxicity in Swiss albino mouse assessed as relative liver weight at 1000 mg/kg, po measured after 7 days (reference value: 6.81 +/- 2.14 %). It counts as organism-based. The following applies: in vivo, 168 h, time 7 day.
The nature of data set [14]: Acute toxicity in Swiss albino mouse assessed as body weight at 5 mg/kg, po observed on day 1 (reference value: 20.38 +/- 0.24 g). Type of data set: organism-based. As to conditions: in vivo, 24 h, time 1 day.
Data set [15] can be described thus: Acute toxicity in Swiss albino mouse assessed as relative brain weight at 5 mg/kg, po measured after 7 days (reference value: 1.63 +/- 0.13 %). It counts as organism-based. The following applies: in vivo, 168 h, time 7 day.
Data set [16] is described as follows: Acute toxicity in Swiss albino mouse assessed as relative liver weight at 300 mg/kg, po measured after 7 days (reference value: 6.81 +/- 2.14 %). Type of data set: organism-based. As to conditions: in vivo, 168 h, time 7 day.
Data set [17] in a line: Acute toxicity in Swiss albino mouse assessed as basophil count at 50 mg/kg, po measured after 7 days (reference value: 1.50 +/- 0.29 %). Type of data set: organism-based. The following applies: in vivo, 168 h, time 7 day.
Data set [18] is described as follows: Acute toxicity in Swiss albino mouse assessed as SGOT level at 1000 mg/kg, po measured after 7 days (reference value: 31.99 +/- 3.37 U/L). The following applies: in vivo, 168 h, time 7 day. Type of data set: organism-based.
Data set [19] is described as follows: Acute toxicity in Swiss albino mouse assessed as haemoglobin level at 50 mg/kg, po measured after 7 days (reference value: 10.86 +/- 0.87 g/dL). It counts as organism-based. The following applies: in vivo, 168 h, time 7 day.
Data set [20] is described as follows: Acute toxicity in Swiss albino mouse assessed as absolute ovary weight at 5 mg/kg, po measured after 7 days (reference value: 0.04+/- 0.02 g). Type of data set: organism-based. The following applies: in vivo, 168 h, time 7 day.
Data set [21] is described as follows: Acute toxicity in Swiss albino mouse assessed as WBC count per thousand/mm3 at 1000 mg/kg, po measured after 7 days (reference value: 6.84 +/- 0.83 /mm3). Type of data set: organism-based. As to conditions: in vivo, 168 h, time 7 day.
The nature of data set [22]: Acute toxicity in Swiss albino mouse assessed as relative heart weight at 1000 mg/kg, po measured after 7 days (reference value: 0.51 +/- 0.02 %). It counts as organism-based. As to conditions: in vivo, 168 h, time 7 day.
Data set [23] can be described thus: Acute toxicity in Swiss albino mouse assessed as relative uterus weight at 300 mg/kg, po measured after 7 days (reference value: 1.63 +/- 0.71 %). It counts as organism-based. The following applies: in vivo, 168 h, time 7 day.

Structures are written as SMILES. Active and inactive are the calls of the source. The rule behind the calls is not given here.

For `CCCCN(C)C(=O)CCCCOc1ccc([C@H]2c3ccc(OC)cc3OC(C)(C)[C@@H]2c2ccccc2)cc1`, the outcome in the data set on Calvarial osteoblast was Active. The Activity in data set [1] is 0.12 g; in data set [2], 0.14 nM/mg; in [3], 0.11 g; in [4], 5.69 /mm3; in [5], 0.33 g; in data set [6] it was 15 µg/mg. The Activity in data set [7] came to 0.35 g; in data set [8] it was 12.94 g/dL; in data set [10], 8.99%; in [11], 0.032 mg/mL; in [12], 0.84%; in data set [13] it was 5.28%. The Activity in data set [14] is 20.65 g; in data set [15], 1.46%; in data set [16], 4.84%; in data set [17] it was 0.5%; in data set [18], 38.6 U/L; in data set [19], 13.14 g/dL. In addition, the Activity in data set [20] was 0.07 g; in [21], 5.1 /mm3; in data set [22], 0.57%; in data set [23] it was 1.23%. For the same molecule, the highest level in [9] (Cmax) was 38.9 ng/mL.
